From ChEMBL document CHEMBL1759856, “Synthesis and study of 2-amino-7-bromofluorenes modified with nitroxides and their precursors as dual anti-amyloid and antioxidant active compounds” (Eur J Med Chem, 2011)
Calls of active or inactive are those of the source. The rule behind the calls is not given here.

Experiments:
[1] = Antioxidant activity assessed as peroxyl radical scavenging activity at 10 uM by fluorescence quenching assay; format: functional
In short: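 Peroxyl radicals were assayed with a commercial ORAC kit, per the manufacturer's protocol, with compound at 10 µM. The read-out was quenching of indicator fluorescence (ex 480 nm, em 520 nm).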

[2] = test system: HBMEC; test: Antiinflammatory activity in HBMEC cells assessed as inhibition of TGRL lipolysis-induced IL-8 gene expression by RT-PCR analysis relative to control; format: functional, cell-based; conditions: Homo sapiens
In short: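 HBMEC (passage 6) were grown in serum-free or 10%-serum complete medium on attachment factor at 37°C in 5% CO2. Cells were pretreated 30 min with 200 µM compound, then exposed 3 h to TGRL (150 mg/dL) plus lipoprotein lipase (2 U/mL), preincubated together 30 min at 37°C. IL-8 mRNA was measured by SYBR Green qRT-PCR, normalized to GAPDH, comparative CT; N = 3.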

[3] = Antioxidant activity assessed as hydroxyl radical scavenging activity by electron paramagnetic resonance spectra analysis; format: functional; set-up: concentration or dose not given beside the values
In short: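 For EPR, 9 µl of ROS mixture was combined immediately with 1 µl of compound from a 2 mM stock. About 5 µl was loaded into a sealed quartz capillary for measurement.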

[4] = Antioxidant activity assessed as peroxyl radical scavenging activity by electron paramagnetic resonance spectra analysis; format: functional
[5] = Antioxidant activity assessed as hydroxyl radical scavenging activity at 0.2 to 10 uM; format: functional
In short: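 Hydroxyl radical scavenging was measured with a commercial HORAC kit, per the manufacturer's protocol, at compound concentrations of 0.2, 1 and 10 µM. Read-out was fluorescence (ex 485 nm, em 530 nm) of a reporter that is inversely proportional to surviving radical. Distilled water served as control.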

[6] = test system: HBMEC; test: Antiinflammatory activity in HBMEC cells assessed as inhibition of TGRL lipolysis-induced ATF3 gene expression by RT-PCR analysis relative to control; format: functional, cell-based; conditions: Homo sapiens
In short: (§1)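 Human brain microvascular endothelial cells (passage 6) grown at 37°C, 5% CO2; pre-treated 30 min with 200 µM compound, then 3 h with TGRL (150 mg/dL) plus lipoprotein lipase (2U/mL), pre-incubated together 30 min at 37°C. Total RNA reverse-transcribed; SYBR Green real-time PCR normalised to GAPDH, comparative CT method; N = 3.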

[7] = test system: HBMEC; test: Antiinflammatory activity in HBMEC cells assessed as inhibition of TGRL lipolysis-induced COX-2 gene expression by RT-PCR analysis relative to control; format: functional, cell-based; conditions: Homo sapiens; in short: as §1

Row | SMILES | Activity [1] | Activity [2] | Activity [3] [%] | Activity [4] [%] | Activity [5] | fold change (FC) [6] | fold change (FC) [7]
1 | CN1C(C)(C)C=C(CNc2ccc3c(c2)Cc2cc(Br)ccc2-3)C1(C)C | Active | inactive | 29 | 100 | Active |  | 
2 | CN(C)c1ccc2c(c1)Cc1cc(Br)ccc1-2 | Active |  |  |  | Active |  | 
3 | CC1(C)CC(O)CC(C)(C)N1[O] | Active |  |  |  | Active |  | 
4 | CC1(C)C=C(CNc2ccc3c(c2)Cc2cc(Br)ccc2-3)CC(C)(C)N1O | Active | Active | 61 | 80 | Active |  | 
5 | CC1(C)C(Br)=C(CNc2ccc3c(c2)Cc2cc(Br)ccc2-3)C(C)(C)N1[O] | Active | inactive | 10 |  | Active |  | 
6 | CC1(C)C=C(CNc2ccc3c(c2)Cc2cc(Br)ccc2-3)CC(C)(C)N1[O] | Active | Active | 26 |  | Active |  | 
7 | CC1(C)C=C(CNc2ccc3c(c2)Cc2cc(Br)ccc2-3)C(C)(C)N1[O] | Active | inactive | 28 | 73 | Active |  | 
8 | CN(CC1=CC(C)(C)NC1(C)C)c1ccc2c(c1)Cc1cc(Br)ccc1-2 | Active | inactive | 18 | 100 | Active |  | 
9 | CN(CC1=CC(C)(C)N([O])C1(C)C)c1ccc2c(c1)Cc1cc(Br)ccc1-2 | Active |  | 18 |  | Active | 18.3 | 2.7
